HIV Env fusion: inhibitors of HIV Env-mediated cell fusion; HeLa-JRFL Env/CEM21 cell fusion, luciferase; inhibition, % at 12.3 µM; 360,000 compounds, 1.1% hits;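 active = mean replicate inhibition score of at least 50 and every replicate individually at or above 50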;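 also: 0% = plate neutral controls and 100% = maraviroc near 300 nM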
FN deposition inh: fibronectin deposition inhibition. AH1F fibroblasts, Alexa488-fibronectin deposition fluorescence, overnight. inhibition, % at 12.6 µM. 350,000 compounds, 0.086% hits. AID 743247;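 active = mean inhibition across replicates of 30% or more, regardless of how many single replicates reach that level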;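 also: positive control wells lacked labelled fibronectin entirely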
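Assay system: AH1F fibroblasts assembling fluorescent fibronectin matrix; Amount: 10000 AH1F cells per well; Buffer or medium: DMEM, 2% serum; Probe or stimulus: Alexa488-fibronectin, 24 nM final in well; Doses: single compound dose, delivered by pin transfer; Incubation: 1 h adhesion, overnight exposure; Measured by: fluorescence 485/525 nm; Read-out: fibronectin deposition inhibition.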
PAX8 inh HTS: inhibitors of PAX8 transcriptional activity in RMG-I cells; AID 652154; 360,000 compounds, 1.2% hits; RMG-I TPO-luciferase reporter, SteadyGlo, 24 h; inhibition, % at 12.6 µM;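 active = mean replicate inhibition at least 60% with every replicate also reaching 60%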;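 also: luciferase light reporting Pax8 driven TPO promoter activity; plate controls were median of neutral control wells for no effect and mitoxantrone controls for full effect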
FGF22 binding: binders of recombinant human FGF22 by thermal shift; Q9HCT0; 340,000 compounds, 1.5% hits; SYPRO orange fluorescence; percent of sucrose octasulfate shift, DMSO zero; activity (Tm shift, normalised), % at 9.99 µM; AID 651658;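 active = mean Tm shift, scaled 0 neutral to 100 positive control, at about 1.3% or above, every replicate too, limit read from the data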
Target sequence (Q9HCT0 whole entry, looked up): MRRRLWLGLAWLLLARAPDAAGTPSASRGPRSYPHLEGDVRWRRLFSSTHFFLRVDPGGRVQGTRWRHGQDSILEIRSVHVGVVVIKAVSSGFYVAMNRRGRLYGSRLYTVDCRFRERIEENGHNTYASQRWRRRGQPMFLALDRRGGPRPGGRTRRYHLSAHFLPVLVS
PGC1a acetyl inh: PGC1a acetylation modulation, inhibitor mode; U2OS PGC1a acetylation, AlphaScreen anti-acetyl-lysine; with virally co-expressed GCN5 acetyltransferase; inhibition, % at 15.6 µM; 350,000 compounds, 0.17% hits;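 active = every replicate shows inhibition of at least 40%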;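 also: 0% = neutral control wells and 100% = positive control wells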
EWS-Fli inh: blocks EWS/Fli oncoprotein-driven transcription; 350,000 compounds, 0.67% hits; inhibition, % at 12.6 µM; A673 NR0B1-luciferase reporter, viability-normalised;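 active = mean inhibition of at least 50% after viability correction, with every replicate also passing that limit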;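 also: firefly luciferase signal divided by Alamar Blue viability fluorescence both relative to DMSO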
Starred values were filed as active, the others as inactive; u = inconclusive; x = not tested or not shown; [ ] = another dose, or the depositor's remark. Only some compounds are listed: those with a hit (about 3.1% of all), similar ones and a draw of the others.

SMILES	HIV Env fusion	FN deposition inh	PAX8 inh HTS	FGF22 binding	PGC1a acetyl inh	EWS-Fli inh
CCCCCCCCCCn1c2c(c(=N)c3c1CCC3)CCC2	69.2*	3.1	x	x	x	x
COc1ccc(C(NC(=O)c2cc(OC)ccc2OC)c2ccccc2)cc1 (stereo unspecified)	15.9	3.2	14.2	-0.3	x	29.3
CCOc1ccc(OCCn2nnc3ccccc3c2=O)cc1	-86.8	3.8	-127.2	43.8*	x	-67.6
CC1C=NC(S(=O)(=O)N2CC[C@@H]3[C@H](CO)N(C)c4ccc(-c5ccccc5F)cc4[C@@H]32)=N1 (stereo partly specified)	x	-1.1	-2.8	-0.2	3.1	-10.8
CCN(CC)CCCN(Cc1cc2cc3c(cc2[nH]c1=O)OCO3)C(=S)Nc1ccccc1OC	-35.8	8.9	1.2	0.4	-13.2	-2.1
CCC(=O)c1c[nH]c(C(=O)N2CCN(c3ccccc3)CC2)c1	8.6	-2.3	15.8	42.9*	-5.5	0.6
CCCN1[C@H](C(=O)N(C)C)[C@@H](CO)[C@@H]2Cn3c(ccc(-c4cccc(F)c4)c3=O)[C@@H]21	x	x	-0.1	-0.1	0.1	-0.7
CCn1cc(SCC(=O)NCc2ccc3c(c2)OCO3)c2ccccc21	66.8*	9.6	-3.0	-0.1	x	2.2
C[C@@H]1CN([C@@H](C)CO)C(=O)c2cc(C#Cc3ccccc3)cnc2O[C@@H]1CN(C)C(=O)CCN1CCCCC1	8.3[16.7 µM]	x	x	-0.3	-1.0	0.1
C[C@@H]1CCCCO[C@H](CN(C)S(=O)(=O)c2ccc(Cl)cc2)[C@H](C)CN([C@H](C)CO)C(=O)c2cc(NS(=O)(=O)c3ccc(F)cc3)ccc2O1	12.5[16.7 µM]	2.8	48.3	0.1	-16.6	4.1
COc1cccc(OCc2nnc(-c3cccs3)o2)c1	7.9	-9.8	-42.1	43.3*	-4.1	-11.2
CCc1cc(C(=O)OC)c(NC(=O)CCC(=O)O)s1	-8.5	4.7	-22.6	x	0.9	x
O=C(NC1CCCCC1)C(c1ccc2ncccc2c1)N(Cc1ccc2c(c1)OCO2)C(=O)c1ccc2c(c1)OCCO2 (stereo unspecified)	1.7	10.3	0.1	0.5	96.0*	-5.2
COc1ccc2c3c(n(C)c2c1)[C@H](CO)N(S(C)(=O)=O)CC31CCN(CC2CCCC2)CC1	x	x	-5.8	-0.1	x	-10.0
COc1ccc(OC)c(-c2cc(-c3cccnc3)nc(N)c2C#N)c1	-64.6	16.5	21.1	-0.1	-0.1	56.5*
Cc1ccc(S(=O)(=O)Nc2ccc3c(c2)CC(=O)N([C@@H](C)CO)C[C@@H](C)[C@@H](CN(C)S(C)(=O)=O)O3)cc1	-0.4[16.7 µM]	-0.1	-1.9	-0.1	-5.4	-1.4
C[C@H](CO)N1C[C@H](C)[C@@H](CN(C)C(=O)NC2CCCCC2)OCCCC[C@H](C)Oc2ccc(NC(=O)Nc3ccc(C(F)(F)F)cc3)cc2C1=O	-13.8[16.7 µM]	x	49.3	0.4	16.1	20.7
COc1cccc(NC(=O)COc2ccc3c(c2)CCC3)c1	-15.5	0.8	-37.5	0.1	-8.4	-2.8
O=C(C[C@@H]1C[C@H]2c3cc(NC(=O)NC4CCCC4)ccc3O[C@H]2[C@H](CO)O1)NCc1ccc(Oc2ccccc2)cc1	-28.4[16.7 µM]	-2.0	66.1*	0.3	-3.0	60.4*
O=C(NCC1CCCN(Cc2ccccc2F)C1)c1cccc(C(F)(F)F)c1 (stereo unspecified)	-81.8	-1.6	5.7	42.9*	x	9.7
Cc1ccc(OCC(=O)Nc2sc3c(c2C#N)CC(C)(C)NC3(C)C)cc1	7.4	26.3	-11.8	43.5*	-26.4	-16.3
C[C@H](CO)N1C[C@H](C)[C@H](CN(C)C(=O)[C@H](Cc2ccccc2)N(C)C)OCc2ccccc2-c2c(n(C)c3ccccc23)C1=O	46.0[16.7 µM]	12.6	115.9*	-0.7	5.7	14.3
C/C=C/c1ccc2c(c1)O[C@H](CN(C)C(=O)Nc1cccc(F)c1)[C@H](C)CN([C@H](C)CO)S2(=O)=O	x	x	13.2	0.2	2.0	14.0
COc1ccc(S(=O)(=O)Nc2ccc3c(c2)C(=O)N([C@@H](C)CO)C[C@@H](C)[C@@H](CN(C)C(=O)Nc2ccc(C(F)(F)F)cc2)OCCCC[C@H](C)O3)cc1	-10.1[16.7 µM]	-2.4	9.3	0.9	9.9	2.4
COc1ccc2c3c([nH]c2c1)[C@H](CO)N(C(=O)c1ccccn1)CC31CCN(C(=O)C2CC2)CC1	x	x	x	x	0.2	-0.9
SMILES	HIV Env fusion	FN deposition inh	PAX8 inh HTS	FGF22 binding	PGC1a acetyl inh	EWS-Fli inh
CC(=O)C1=C(O)C(=O)N(c2ccc(C)cc2)C1c1ccc([N+](=O)[O-])cc1 (stereo unspecified)	-6.3	-4.2	-3.1	0.1	x	-8.7
COc1ccc([C@H]2CC(=O)C=C(c3cc(C)ccc3OC)C2)cc1	-12.6	-1.6	18.8	-0.1	x	59.9*
C=CCOc1ccccc1CN1CCC(CO)(CCOc2ccccc2)CC1	16.1	-9.0	-3.7	43.4*	-10.6	1.5
CC(C)C(=O)Nc1ccc2c(c1)C(=O)N(C)[C@@H]1CC[C@@H](CC(=O)O)O[C@@H]1CO2	-9.8[16.7 µM]	-3.4	-16.7	x	2.3	-1.5
Cc1ccc(N(CC(=O)NCc2ccco2)S(=O)(=O)c2ccccc2)cc1	-45.2	30.1*	-3.8	x	-33.1	x
Cc1ccc(-c2cc(C(=O)OCC(=O)N(C)C3CCS(=O)(=O)C3)c3ccccc3n2)o1 (stereo unspecified)	19.4	5.9	5.6	43.2*	x	-27.8
CCOc1ccc(C2=Nn3c(nnc3-c3ccccc3OC)SC2)cc1	u	x	95.4*	x	-22.2	x
COc1ccccc1C#Cc1ccc([C@H]2[C@H](C#N)N(C(=O)C3CC3)[C@H]2CO)cc1	x	0.7	91.1*	-0.4	29.1	18.4
N#CCC(=O)Nc1ccc(C(=O)OCC(=O)c2c[nH]c3ccccc23)cc1	-34.5	1.4	x	-0.1	-3.9	-11.8
CCOC(=O)Sc1nc2ncncc2[nH]1	-16.6	16.2	-7.1	43.3*	-6.4	-6.5
O=C(NC1CCCCC1)C(c1ccc2ncccc2c1)N(Cc1cccs1)C(=O)c1cccs1 (stereo unspecified)	x	x	x	x	-16.2	x
CN1c2ccc(C3=CCCCC3)cc2[C@@H]2[C@@H](CCN2C(=O)C2CCC2)[C@H]1CO	x	0.8	x	x	x	5.2
COc1cc2c(c(OC)c1OC)-c1ccc(OC)c(=O)cc1[C@@H](N(C)CC#CCO)CC2	-243.6	-6.1	77.1*	-0.1	x	53.6*
O=C(CCN1CCCCC1)N[C@@H]1CC[C@@H](CCn2cc(-c3ccc(F)cc3)nn2)O[C@@H]1CO	7.2[16.7 µM]	x	-6.1	-0.1	5.0	-4.5
CC(C)(C)c1ccc(C(=O)Nc2ccc(CC(=O)O)cc2)o1	84.7*	-2.2	x	x	1.4	x
CSCC(=O)N1CCCC(CO)(Cc2ccccc2C)C1 (stereo unspecified)	4.2	x	16.7	0.3	109.0*	2.4
O=C(c1ccc(Cl)c(Cl)c1)N1CCC(=O)N(C(COCc2cccc(Cl)c2)Cc2ccccc2)CC1 (stereo unspecified)	90.7*	11.3	u	-0.6	-15.7	31.2
C[C@H](NC(=O)[C@H]1[C@H](CO)[C@H]2Cn3c(ccc(-c4ccncc4)c3=O)[C@@H]1N2C)c1ccccc1	x	x	3.1	0.1	6.6	-2.9
CO[C@@H](C(=O)N(C)C[C@H]1OCc2ccccc2-c2c(n(C)c3ccccc23)C(=O)N([C@@H](C)CO)C[C@@H]1C)c1ccccc1	55.5*[16.7 µM]	-7.6	10.9	-0.3	14.2	12.6
OCCNc1nc(N2CCCCC2)nc2ccccc12	-2.3	-1.6	-7.0	-0.2	66.6*	-1.5
